From article PMC4504105 (Journal of Cancer, 2015) come the findings set out here.

In data set [1] the test system is 26S proteasomes from PC-3M cells, trypsin-like (T-L) activity. Briefly: 26S proteasome activity assay, T-L. The data set is classed as biochemical. Conditions: 1h; for IC50: read-out: IC50 for T-L, 26S proteasomes, 37°C.
The subject of data set [2] is 26S proteasomes from PC-3M cells, chymotrypsin-like (CT-L) activity. Briefly: 26S proteasome activity assay, CT-L. The data set is classed as biochemical. Particulars: 1h; for IC50: read-out: IC50 for CT-L, 26S proteasomes, 37°C.
For the next data set, the system named is PC-3M cell xenograft. Briefly: PC-3M xenograft tumor model. The data set is classed as in vivo, Balb/c male nude mice. Particulars: intraperitoneal, twice weekly, day 37. The gist of the method: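 Male Balb/c nude mice, 4-5 weeks, SPF. 3×10^6 PC-3M cells in PBS injected s.c. into the right flank. At about 0.2 cm3, randomised to 5 groups of 7: saline, reference inhibitor 1.25 mg/kg, test compound 1.25, 2.25 or 3.25 mg/kg. Dosed i.p. twice weekly, 11 times over 36 days. Volume = a×b²/2, measured before each dose; final measurement on day 37.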

Data set [3] deals with PC-3M cells. Description: Cell cycle assay. Type of data set: cell-based. Conditions: 48 h.
The subject of another data set is Bcap37 cells. Description: Cancer cell proliferation. The data set is classed as cell-based. Conditions: read-out: IC50, proliferation, 48 h. The gist of the method:
(§1)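 PC-3M, […] or Bcap37 cells kept in RPMI 1640 with 10% FBS and 1% penicillin/streptomycin, 37°C, 5% CO2. In 96-well plates, treated 48 h with graded concentrations of test compound or of a reference proteasome inhibitor in parallel. Survival by sulforhodamine B staining. IC50 given as mean ± SD, three independent experiments.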

The subject of a further data set is HL-60 cells. Description: Cancer cell proliferation. Type of data set: cell-based. Particulars: read-out: IC50, proliferation, 48 h. The method in brief: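 HL-60 in RPMI 1640 with 10% FBS and penicillin/streptomycin at 37°C, 5% CO2. Seeded in 96-well format and exposed 48 h to a range of test compound concentrations, with a reference proteasome inhibitor run alongside. Survival by MTT. IC50 reported as mean ± SD over three independent experiments.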

A further data set can be described thus: Viscera. Type of data set: in vivo, Balb/c male nude mice. Particulars: all three doses (1.25, 2.25, 3.25 mg/kg), P>0.05. The gist of the method: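 Organ index from the PC-3M xenograft mice (male Balb/c nude; saline, reference inhibitor or test compound at 1.25, 2.25, 3.25 mg/kg i.p. twice weekly, 11 doses over 36 days). On day 37, body weight recorded, then mice killed; heart, liver, lung, brain, kidney and spleen excised and weighed. Group means ± SD compared with control by Student's t-test.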

Data set [4] deals with ubiquitinated and cell cycle proteins in PC-3M cells. Briefly: Western blot analysis, PC-3M cells. The data set is classed as cell-based. The method in brief: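 PC-3M cells exposed 48 h to a series of test compound concentrations (12.5-100 nM for cell-cycle proteins), then lysed. 10% SDS-PAGE, nitrocellulose, 5% milk block. Primary antibodies (ubiquitin, wee 1, cyclin B1, p27, p21, GAPDH) overnight at 4°C; anti-mouse/anti-rabbit secondaries; ECL detection. Three independent experiments; Student's t-test against control.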

Data set [5] addresses T1, 26S proteasomes from PC-3M cells, post-glutamyl peptide hydrolase (PGPH) activity (Homo sapiens, UniProt P28072).
T1 sequence (P28072 35-239): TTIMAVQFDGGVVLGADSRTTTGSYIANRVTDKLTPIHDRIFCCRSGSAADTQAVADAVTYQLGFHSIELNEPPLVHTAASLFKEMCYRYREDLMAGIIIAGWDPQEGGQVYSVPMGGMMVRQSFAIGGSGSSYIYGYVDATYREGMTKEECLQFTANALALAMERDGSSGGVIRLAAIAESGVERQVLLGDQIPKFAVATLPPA
Briefly: 26S proteasome activity assay, PGPH. Type of data set: biochemical. Particulars: 1h.

Data set [6] has as its system proteasome β catalytic sites in PC-3M cells. Briefly: Proteasome activity profiling in intact cells. Type of data set: cell-based. Particulars: 12.5-400 nM, 3 h. The method in brief: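 PC-3M cells treated 3 h with test compound (12.5-400 nM), washed and harvested; proteasomes extracted as for the activity assay. Lysates labelled with Me4BodipyFL-Ahx3Leu3VS (5 μM) for 1 h at 37°C, boiled in sample buffer. 20 μg protein per lane on 12.5% SDS-PAGE, in-gel fluorescence scan. Band integrated optical density quantified; three independent experiments.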

The test system of data set [7] is PC-3M cells. Briefly: Cancer cell proliferation. The data set is classed as cell-based. The gist of the method:
as §1

Another data set relates to Bel-7740 cells. Briefly: Cancer cell proliferation. The data set is classed as cell-based. Conditions: read-out: IC50, proliferation, 48 h. The method in brief: as §1
Data set [8] concerns cell cycle proteins in PC-3M cell xenograft tumors. Briefly: Western blot analysis, xenograft tumor tissue. The data set is classed as in vivo, Balb/c male nude mice. Conditions: p<0.05. The gist of the method:
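Western blot on PC-3M xenograft tumours from mice dosed i.p. twice weekly. Tissue ground and lysed, whole protein on 10% SDS-PAGE, blotted to nitrocellulose, blocked with 5% milk. Primary antibodies against cyclin B1, p21, p27, wee 1 and others overnight at 4°C, then anti-mouse/anti-rabbit secondaries. ECL imaging; Student's t-test against control.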
(Immunoblotting shows a protein as a band on a membrane.)

For `CC(C)C[C@H](NC(=O)[C@H](Cc1ccccc1)NC(=O)c1cnccn1)B(O)O` [PS341, reference compound], the IC50 was 5350 ± 57 nM in data set [1] and 71 ± 1 nM in data set [2]. Further, in the data set on PC-3M cell xenograft (1.25 mg/kg), the “Tumor growth inhibition (final tumor volume)” value stood at 49.6%.
As to `CC(C)C[C@H](NC(=O)[C@H](Cc1ccc2ccccc2c1)NC(=O)[C@H](CC(C)C)NC(=O)c1cnccn1)B(O)O` [YSY01A, N-(2-Pyrazinecarbonyl)-L-leucine-L-(2-naphthyl)-alanine-L-leucine boronic acid], the “Increase of cells in the G2/M phase” value stood at 14% in the data set on PC-3M cells [3] (50 nM) and 44% with PC-3M cells [3] (100 nM). Besides, the IC50 in the data set with Bcap37 cells was 879 ± 18.2 nM; with HL-60 cells, 170 ± 9.9 nM; in data set [5] (read-out: IC50 for PGPH, 26S proteasomes, 37°C) it was 714 ± 44 nM; in data set [1], 1240 ± 77 nM; in the data set with PC-3M cells [7] (read-out: IC50, proliferation, 48 h) it was 150 ± 9 nM; in the data set with Bel-7740 cells, 286 ± 13.2 nM. In addition, the IC50 in [2] was 123 ± 18 nM. Moreover, the “Impact on viscera index (body, heart, liver, brain, kidney, spleen and lung)” value in “Viscera” is “slightly impacted”. Besides, the “Protein (cyclinB1, p21, p27, P-cdc2 (tyr15), wee 1) expression” value in data set [4] (12.5-100 nM, 48 h, p<0.05 versus control) was “increased”. For the same compound, the “Concentration causing ubiquitinated protein accumulation” value in data set [4] (48h) was found to be 25 nM. Moreover, in data set [5] (various YSY01A concentrations), the PGPH activity inhibited is listed as 12-48%. Further, the T-L activity inhibited in data set [1] (various YSY01A concentrations) is recorded as 12-43%. The “β5i, β2, β2i, β1 and β1i/β5 fluorgenic bands” value in data set [6] is given as “decreased”. In addition, the “Inhibition efficacy relative to PS341” value in the data set on PC-3M cells [7] (48h) is on record as “three times highter”. Besides, the CT-L activity inhibited in [2] (various YSY01A concentrations) is on record as 34-86%. The “Tumor growth inhibition (final tumor volume)” value with PC-3M cell xenograft (1.25 mg/kg) came out at 45.7%; in the data set with PC-3M cell xenograft (2.25 mg/kg) it was 52.8%; in the data set on PC-3M cell xenograft (3.25 mg/kg), 60.1%. Moreover, in [8], the “Protein (cyclinB1, p21, p27, P-cdc2 (tyr15), wee 1) expression from tumor tissue” value is “enhanced”.
